What was measured:
[1] = molecular target: T1, 3-hydroxy-3-methylglutaryl-coenzyme A reductase (Rattus norvegicus) (UniProt P51639); experiment: (§1) Inhibition of HMG-CoA reductase compared to mevinolin.
T1 sequence (whole entry): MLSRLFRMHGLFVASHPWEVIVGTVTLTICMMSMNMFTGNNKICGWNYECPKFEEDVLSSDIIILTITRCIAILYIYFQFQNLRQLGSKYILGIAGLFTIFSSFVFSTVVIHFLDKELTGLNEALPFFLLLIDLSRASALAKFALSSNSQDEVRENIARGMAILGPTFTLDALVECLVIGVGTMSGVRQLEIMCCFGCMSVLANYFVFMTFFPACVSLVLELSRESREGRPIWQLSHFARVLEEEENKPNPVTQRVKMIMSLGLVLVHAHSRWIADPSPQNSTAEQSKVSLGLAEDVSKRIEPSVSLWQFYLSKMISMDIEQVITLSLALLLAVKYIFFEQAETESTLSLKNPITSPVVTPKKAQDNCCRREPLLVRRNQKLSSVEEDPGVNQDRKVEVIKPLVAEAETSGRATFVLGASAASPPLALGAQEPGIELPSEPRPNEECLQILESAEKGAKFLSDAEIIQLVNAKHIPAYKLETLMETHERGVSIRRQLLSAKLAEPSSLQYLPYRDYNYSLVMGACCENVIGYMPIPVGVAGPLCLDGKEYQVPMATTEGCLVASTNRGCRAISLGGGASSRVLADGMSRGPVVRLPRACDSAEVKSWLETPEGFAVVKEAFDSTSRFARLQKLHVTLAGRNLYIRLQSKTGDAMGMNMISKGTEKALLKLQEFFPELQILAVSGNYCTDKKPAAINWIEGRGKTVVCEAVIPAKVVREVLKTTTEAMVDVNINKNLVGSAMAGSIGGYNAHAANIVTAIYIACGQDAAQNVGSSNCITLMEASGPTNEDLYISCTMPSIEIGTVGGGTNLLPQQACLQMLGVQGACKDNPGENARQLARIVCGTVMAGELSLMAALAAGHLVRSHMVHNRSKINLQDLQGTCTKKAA
In short: (§2)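 Solubilized, partially purified rat liver HMG-CoA reductase. IC50 from four or five inhibitor concentrations. Relative potency compared IC50 with mevinolin (set to 100), corrected for molecular weight.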

[2] = molecular target: T2, 3-hydroxy-3-methylglutaryl-coenzyme A reductase (Rattus norvegicus, UniProt P51639); experiment: In vitro inhibition of HMG-CoA reductase in solubilized rat liver.
T2 sequence (P51639 whole entry): T1 sequence (whole entry)

[3] = molecular target: T3, 3-hydroxy-3-methylglutaryl-coenzyme A reductase (Homo sapiens) (UniProt P04035); experiment: as §1; assay type: functional; in short: as §2
T3 sequence (whole entry): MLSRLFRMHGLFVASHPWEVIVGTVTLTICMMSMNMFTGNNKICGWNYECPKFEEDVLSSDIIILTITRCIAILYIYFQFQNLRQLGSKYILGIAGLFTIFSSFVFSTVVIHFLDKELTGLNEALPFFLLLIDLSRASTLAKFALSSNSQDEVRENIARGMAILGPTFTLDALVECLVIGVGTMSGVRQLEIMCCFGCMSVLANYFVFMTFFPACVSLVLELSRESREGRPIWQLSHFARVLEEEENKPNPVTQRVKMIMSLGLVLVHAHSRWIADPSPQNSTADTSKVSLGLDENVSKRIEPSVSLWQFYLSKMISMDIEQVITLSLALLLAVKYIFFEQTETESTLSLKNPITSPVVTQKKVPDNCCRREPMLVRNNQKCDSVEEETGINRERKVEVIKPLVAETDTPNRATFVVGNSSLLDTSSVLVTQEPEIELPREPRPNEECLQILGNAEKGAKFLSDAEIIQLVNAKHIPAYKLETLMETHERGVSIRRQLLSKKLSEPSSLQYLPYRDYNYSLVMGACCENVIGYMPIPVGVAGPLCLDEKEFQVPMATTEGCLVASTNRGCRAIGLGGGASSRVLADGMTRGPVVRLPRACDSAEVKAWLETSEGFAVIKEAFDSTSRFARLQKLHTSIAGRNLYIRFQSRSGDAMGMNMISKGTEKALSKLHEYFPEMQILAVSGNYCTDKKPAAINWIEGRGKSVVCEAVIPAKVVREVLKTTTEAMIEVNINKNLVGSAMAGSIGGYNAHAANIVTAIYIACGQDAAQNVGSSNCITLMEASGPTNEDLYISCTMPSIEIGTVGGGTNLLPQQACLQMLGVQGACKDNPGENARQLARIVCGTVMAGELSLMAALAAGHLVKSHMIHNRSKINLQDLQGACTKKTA

[4] = molecular target: T4, 3-hydroxy-3-methylglutaryl-coenzyme A reductase (Homo sapiens, UniProt P04035); experiment: Inhibition of the incorporation of sodium [14C]acetate into cholesterol in HEP G2 cells.; assay type: functional, cell-based, HepG2
T4 sequence (P04035 whole entry): T3 sequence (whole entry)

Compound | Relative potency [1] | IC50 [2] [nM] | Relative potency [3] | IC50 [4] [nM]
O=C(O)C[C@H](O)CC(O)COc1c(Cl)cc(Cl)cc1-c1ccccc1 (stereo not given in full) | 5 | 190 | – | –
O=C(O)C[C@H](O)CC(O)COc1c(Cl)cc(Cl)cc1CC1CCCCC1 (stereo not given in full) | 31 | 27 | – | –
O=C(O)C[C@H](O)CC(O)COc1c(Cl)cc(Cl)cc1C(CCOc1ccc(F)cc1)c1ccc(F)cc1 (stereo not given in full) | 4 | 150 | – | –
CCC(C)(C)C(=O)NC(c1cc(C)cc(C)c1OCC(O)C[C@@H](O)CC(=O)O)C1CCCCC1 (stereo in doubt; 11x) [listing 1 of 2 here] | – | – | < 1 | –
Cc1cc(C)c(OCC(O)C[C@@H](O)CC(=O)O)c(C(C)c2ccc(F)cc2)c1 (stereo not given in full) | – | 160 | – | –
Cc1cc(C)c(OCC(O)C[C@@H](O)CC(=O)O)c(CC2CCCCC2)c1 (stereo not given in full) | 9 | 100 | – | –
Cc1cc(C(c2ccc(F)c(C)c2)c2cc(Cl)cc(Cl)c2OCC(O)C[C@@H](O)CC(=O)O)ccc1F (stereo not given in full) | – | 1000 | – | –
CCC(C)(C)C(=O)NC(c1cc(C)cc(C)c1OCC(O)C[C@@H](O)CC(=O)O)C1CCCCC1 (stereo in doubt; 11w) [listing 1 of 2 here] | – | 320 | – | 15000
Cc1cc(C)c(OCC(O)C[C@@H](O)CC(=O)O)c(C(c2ccc(F)cc2)C2CCCCC2)c1 (stereo not given in full) | 8 | 95 | – | –
O=C(O)C[C@H](O)CC(O)COc1cc(OCc2ccc(F)cc2)c(Cl)cc1Cl (stereo not given in full) | 3 | 260 | – | –
CCC(C)(C)OC(=O)C(c1cc(C)cc(C)c1OCC(O)C[C@@H](O)CC(=O)O)C1CCCCC1 (stereo in doubt; 11r) [listing 1 of 2 here] | – | 60 | – | 12000
Cc1cc(C)c(OCC(O)C[C@@H](O)CC(=O)O)c(C(CC(C)C)c2ccc(F)cc2)c1 (stereo not given in full) | – | 140 | – | –
CC(C)c1c(OCC(O)C[C@@H](O)CC(=O)O)c(-c2ccc(F)cc2)nc2ccccc12 (stereo not given in full) | 16 | 50 | 20 | 250
Cc1c(OCC(O)C[C@@H](O)CC(=O)O)c(-c2ccc(F)cc2)nc2ccccc12 (stereo not given in full) | 1 | 1000 | < 1 | > 5000
CCC(C)(C)OC(=O)C(c1cc(C)cc(C)c1OCC(O)C[C@@H](O)CC(=O)O)C1CCCCC1 (stereo in doubt; 11r) [listing 2 of 2 here] | 12 | – | < 1 | –
Cc1cc(Cl)cc(CCCOc2ccc(Cl)cc2)c1OCC(O)C[C@@H](O)CC(=O)O (stereo not given in full) | 15 | 50 | – | –
Cc1nc2ccccc2c(-c2ccccc2)c1OCC(O)C[C@@H](O)CC(=O)O (stereo not given in full) | < 1 | > 1000 | < 1 | > 5000
O=C(O)C[C@H](O)CC(O)COc1c(CCCOc2ccc(F)cc2)cccc1C1CCCC1 (stereo not given in full) | < 1 | > 1000 | – | –
O=C(O)C[C@H](O)CC(O)COc1c(Cl)cc(Cl)cc1C(F)=C1CCCCC1 (stereo not given in full) | 9 | 95 | – | –
CCC(C)(C)C(=O)NC(c1cc(C)cc(C)c1OCC(O)C[C@@H](O)CC(=O)O)C1CCCCC1 (stereo in doubt; 11w) [listing 2 of 2 here] | 2 | – | < 1 | –

Compound | Relative potency [1] | IC50 [2] [nM] | Relative potency [3] | IC50 [4] [nM]
Cc1cc(Cl)cc(C(c2ccc(F)cc2)c2ccc(F)cc2)c1OCC(O)C[C@@H](O)CC(=O)O (stereo not given in full) | – | 70 | – | –
Cc1c(OCC(O)C[C@@H](O)CC(=O)O)c(C(c2ccc(F)cc2)c2ccc(F)cc2)cc2ccccc12 (stereo not given in full) | – | 900 | < 1 | 20000
COc1ccc(C(c2ccc(F)cc2)c2cc(C)cc(C)c2OCC(O)C[C@@H](O)CC(=O)O)cc1 (stereo not given in full) | – | 100 | – | –
CC(C)c1c(OCC(O)C[C@@H](O)CC(=O)O)c(C(c2ccc(F)cc2)c2ccc(F)cc2)cc2ccccc12 (stereo not given in full) | 2 | 380 | 2 | 3500
CC(C)c1cc(-c2ccccc2)cc(CC2CCCCC2)c1OCC(O)C[C@@H](O)CC(=O)O (stereo not given in full) | 2 | 400 | 50 | 100
O=C(O)C[C@H](O)CC(O)COc1c(Cl)cc(Cl)cc1C(F)(F)C1CCCCC1 (stereo not given in full) | – | 85 | 2 | 2500
CCC(C)(C)OC(=O)C(c1cc(C)cc(C)c1OCC(O)C[C@@H](O)CC(=O)O)C1CCCCC1 (stereo in doubt; 11s) [listing 1 of 2 here] | – | 500 | – | 1700
O=C(O)C[C@H](O)CC(O)COc1c(CCCOc2ccc(F)cc2)cc(Cl)cc1C1CCCC1 (stereo not given in full) | < 1 | > 1000 | – | –
Cc1cc(Cl)cc(CC2CCCCC2)c1OCC(O)C[C@@H](O)CC(=O)O (stereo not given in full) | 12 | 75 | – | –
O=C(O)C[C@H](O)CC(O)COc1c(Cl)cc(Cl)cc1C(=O)C1CCCCC1 (stereo not given in full) | 4 | 190 | – | –
Cc1cccc(CCCOc2ccc(F)cc2)c1OCC(O)C[C@@H](O)CC(=O)O (stereo not given in full) | 3 | 250 | – | –
Cc1cc(C)c(OCC(O)C[C@@H](O)CC(=O)O)c(C(c2ccc(F)cc2)c2ccc(F)cc2)c1 (stereo not given in full) | – | 70 | – | –
Cc1cc(C)c(OCC(O)C[C@@H](O)CC(=O)O)c(C(c2ccc(F)cc2)c2cccc(C(F)(F)F)c2)c1 (stereo not given in full) | – | 90 | – | –
O=C(O)C[C@H](O)CC(O)COc1c(Cl)cc(Cl)cc1C(c1ccc(F)cc1)c1ccc(F)cc1 (stereo in doubt; 11pp) | – | 950 | – | –
CCC(C)(C)C(=O)NC(c1cc(C)cc(C)c1OCC(O)C[C@@H](O)CC(=O)O)C1CCCCC1 (stereo in doubt; 11x) [listing 2 of 2 here] | – | 470 | – | 10000
Cc1cc(Cl)c(OCC(O)C[C@@H](O)CC(=O)O)c(C(c2ccc(F)c(C)c2)c2ccc(F)c(C)c2)c1 (stereo not given in full) | – | 270 | – | –
Cc1cc(C)c(OCC2C[C@@H](O)CC(=O)O2)c(C(Cl)C2CCCCC2)c1 (stereo not given in full) | – | > 1000 | < 1 | 6500
Cc1cc(Cl)cc(CCCOc2ccc(F)cc2)c1OCC(O)C[C@@H](O)CC(=O)O (stereo not given in full) | 10 | 80 | – | –
CCC(C)(C)OC(=O)C(c1cc(C)cc(C)c1OCC(O)C[C@@H](O)CC(=O)O)C1CCCCC1 (stereo in doubt; 11s) [listing 2 of 2 here] | – | – | 3 | –
